{"data": "Published values collected from several papers", "cell line": "MOLT-4", "observed": "cell growth or viability", "note": "Each line is one published result; the experiments were not run side by side."}
{"SMILES": "O=C(NO)c1ccc(Cn2cnc3c(Nc4ccc(F)c(Cl)c4)ncnc32)cc1", "technique": "MTT", "time": "72 h", "IC50": "660 nM"}
{"SMILES": "O=C(CSc1nc2ccccc2s1)N/N=C/c1ccc(OCC(=O)Nc2ccc([N+](=O)[O-])cc2)cc1", "technique": "MTS", "time": "72 h", "IC50": "> 100000 nM"}
{"SMILES": "Cc1ncsc1-c1ccc([C@H](C)NC(=O)[C@@H]2C[C@@H](O)CN2C(=O)[C@@H](NC(=O)CCCCCS(=O)(=O)NC(=O)c2nc(N3CCc4cccc(C(=O)Nc5nc6ccccc6s5)c4C3)ccc2-c2cnn(CC34CC5CC(CC(C5)C3)C4)c2C)C(C)(C)C)cc1", "technique": "MTS", "time": "48 h", "IC50": "4 nM"}
{"SMILES": "COc1ccc(Nc2ncnc3c2ncn3Cc2ccc(C(=O)Nc3ccccc3N)cc2)cc1", "technique": "MTT", "time": "72 h", "IC50": "610 nM"}
{"SMILES": "COc1cccc2c1C(=O)c1c(O)c3c(c(O)c1C2=O)C[C@@](O)(C(=O)CO)C[C@@H]3O[C@H]1C[C@H](N)[C@H](O)[C@H](C)O1", "time": "96 h", "IC50": "2.61 nM"}
{"SMILES": "COc1cc([C@@H]2c3cc4c(cc3[C@@H](O[C@@H]3O[C@@H]5CO[C@@H](C)O[C@H]5[C@H](O)[C@H]3O)[C@H]3COC(=O)[C@H]23)OCO4)cc(OC)c1O", "technique": "MTS", "time": "72 h", "IC50": "180 nM"}
{"SMILES": "Cc1c(-c2ccc(N3CCc4cccc(C(=O)Nc5nc6ccccc6s5)c4C3)nc2C(=O)NCCCCCCCCNc2cccc3c2C(=O)N(C2CCC(=O)NC2=O)C3=O)cnn1CC12CC3CC(CC(C3)C1)C2 (stereo not shown)", "technique": "MTS", "time": "48 h", "IC50": "> 2000 nM"}
{"SMILES": "O=C(CSc1nc2ccccc2s1)N/N=C/c1ccc(OCC(=O)Nc2cccc(Cl)c2)cc1", "technique": "MTS", "time": "72 h", "IC50": "7700 nM"}
{"SMILES": "O=C(NO)c1ccc(Cn2cnc3c(Nc4cccc([N+](=O)[O-])c4)ncnc32)cc1", "technique": "MTT", "time": "72 h", "IC50": "920 nM"}
{"SMILES": "Cc1ncsc1-c1ccc([C@H](C)NC(=O)[C@@H]2C[C@@H](O)CN2C(=O)[C@@H](NC(=O)CCCCCCCNC(=O)c2nc(N3CCc4cccc(C(=O)Nc5nc6ccccc6s5)c4C3)ccc2-c2cnn(CC34CC5CC(CC(C5)C3)C4)c2C)C(C)(C)C)cc1", "technique": "MTS", "time": "48 h", "IC50": "65 nM"}
